{"data": "Published values collected from several papers", "organism": "Salmonella enterica", "note": "Protocols differ between the studies behind these lines."}
{"SMILES": "CO/N=C(\\C(=O)N[C@@H]1C(=O)N2C(C(=O)O)=C(CSC(=O)c3ccco3)CS[C@H]12)c1csc(N)n1", "test": "microbial growth", "system": "CHOLERAESUIS", "conditions": "20 h, pH 7", "measurement": "MIC", "value": "1 µg/mL"}
{"SMILES": "CC1=NN(CNc2c(O)c(S(=O)(=O)O)cc3ccccc23)C(=O)C1=NNn1c(-c2ccccc2)nc2ccccc2c1=O", "test": "microbial growth, broth dilution", "system": "PARATYPHI", "conditions": "24 h", "measurement": "MIC", "value": "83.7 µM"}
{"SMILES": "COc1cc(Cc2cnc(N)nc2N)cc(OC)c1OC", "test": "microbial growth", "system": "CHOLERAESUIS", "conditions": "20 h, pH 5.5", "measurement": "MIC", "value": "0.5 µg/mL"}
{"SMILES": "CCCCCCCCCCCC(=O)OC[C@H]1O[C@@H](n2cc(C)c(=O)[nH]c2=O)C[C@@H]1O", "test": "microbial killing, broth dilution", "system": "TYPHI", "measurement": "MBC", "value": "8 µg/mL"}
{"SMILES": "O=C1NN=C(N=Cc2ccccc2O)C1=NNn1c(-c2ccccc2)nc2ccccc2c1=O", "test": "microbial growth, broth dilution", "system": "PARATYPHI", "conditions": "24 h", "measurement": "MIC", "value": "55.4 µM"}
{"SMILES": "CO[C@H]1/C=C/O[C@@]2(C)Oc3c(C)c(O)c4c(O)c(c(/C=N/N5CCN(C)CC5)c(O)c4c3C2=O)NC(=O)/C(C)=C\\C=C\\[C@H](C)[C@H](O)[C@@H](C)[C@@H](O)[C@@H](C)[C@H](OC(C)=O)[C@@H]1C", "test": "microbial growth", "system": "TYPHI", "measurement": "IC50", "value": "0.12 µM"}
{"SMILES": "CC1=NN(CNc2ccccc2)C(=O)C1=NNn1c(-c2ccccc2)nc2ccccc2c1=O", "test": "microbial growth, broth dilution", "system": "PARATYPHI", "conditions": "24 h", "measurement": "MIC", "value": "221 µM"}
{"SMILES": "CCCCCCCCCCCC(=O)OC[C@H]1O[C@@H](n2cc(C)c(=O)[nH]c2=O)C[C@@H]1OC(=O)c1ccc(C(C)(C)C)cc1", "test": "microbial killing, broth dilution", "system": "TYPHI", "measurement": "MBC", "value": "16 µg/mL"}
{"SMILES": "CO[C@H]1O[C@H](COC(c2ccccc2)(c2ccccc2)c2ccccc2)[C@@H](OC(=O)c2ccc(C(C)(C)C)cc2)[C@H](OC(=O)c2ccc(C(C)(C)C)cc2)[C@H]1OC(=O)c1ccc(C(C)(C)C)cc1", "test": "microbial killing, broth dilution", "system": "TYPHI", "measurement": "MBC", "value": "16 µg/mL"}
{"SMILES": "[H]/N=C(/N)N[C@H]1[C@H](O)[C@@H](O)[C@H](O[C@@H]2O[C@@H](C)[C@](O)(C=O)[C@H]2O[C@@H]2O[C@@H](CO)[C@H](O)[C@@H](O)[C@@H]2NC)[C@@H](N/C(N)=N\\[H])[C@@H]1O", "test": "microbial growth", "system": "TYPHI", "measurement": "IC50", "value": "8.1 µM"}
{"SMILES": "CCn1cc(C(=O)O)c(=O)c2ccc(C)nc21", "test": "microbial growth", "system": "CHOLERAESUIS", "conditions": "20 h, pH 7.2", "measurement": "MIC", "value": "4 µg/mL"}
